hERG rescue = hERG rescue from dofetilide block, primary screen, cell-based, CHO-hERG, FluxOR thallium flux, dofetilide IC70; activation (rescue from dofetilide block), less the hit threshold, % at 10 µM; Voltage-gated inwardly rectifying potassium channel KCNH2 (Homo sapiens), Q12809; dofetilide IC70 present; 310,000 compounds, 0.51% hits; AID 1511, 2009;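 active = activation above the mean of controls blocked by dofetilide plus 5 SD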;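 also: thallium influx through hERG after potassium depolarization seen as dye fluorescence rise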
KCNK9 inh = KCNK9 potassium channel inhibitors, primary screen, HEK293 cells, thallium flux. FluxOR thallium flux fluorescence; active compounds read low. B-score at 10 µM. 310,000 compounds, 1.2% hits;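 active = ratio B-score over 3 SD below the library mean, with starting fluorescence within 5 SD of its mean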;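 also: negative B-score means less thallium flux so channel inhibition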
KCNK3 inh = human KCNK3 channel inhibitors, primary screen, CHO cells, FluxOR thallium flux, B-score; AID 602410, 2012; Potassium channel subfamily K member 3 (Homo sapiens), O14649; FluxOR fluorescence; active compounds read low; 340,000 compounds, 0.84% hits; B-score at 10 µM;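 active = B-score under library mean minus 4 SD, starting fluorescence ratio at most library mean plus 5 SD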;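 also: more negative B-score means stronger inhibition of thallium flux through KCNK3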
KCNQ1 inh = inhibitors of human KCNQ1 channel, primary screen, cell-based, thallium flux, high-throughput; Potassium voltage-gated channel subfamily KQT member 1 (Homo sapiens), P51787; CHO-K1 KCNQ1, FluxOR thallium flux fluorescence; active compounds read high; B-score at 10 µM; 310,000 compounds, 1.3% hits; AID 2642, 2010;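 active = compounds whose thallium flux B-score, printed positive for inhibition, exceeds three library SD while starting fluorescence stays within three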;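 also: channel opened by potassium depolarization with thallium stimulus after 20 min compound exposure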
Target sequence (P51787 whole entry, looked up): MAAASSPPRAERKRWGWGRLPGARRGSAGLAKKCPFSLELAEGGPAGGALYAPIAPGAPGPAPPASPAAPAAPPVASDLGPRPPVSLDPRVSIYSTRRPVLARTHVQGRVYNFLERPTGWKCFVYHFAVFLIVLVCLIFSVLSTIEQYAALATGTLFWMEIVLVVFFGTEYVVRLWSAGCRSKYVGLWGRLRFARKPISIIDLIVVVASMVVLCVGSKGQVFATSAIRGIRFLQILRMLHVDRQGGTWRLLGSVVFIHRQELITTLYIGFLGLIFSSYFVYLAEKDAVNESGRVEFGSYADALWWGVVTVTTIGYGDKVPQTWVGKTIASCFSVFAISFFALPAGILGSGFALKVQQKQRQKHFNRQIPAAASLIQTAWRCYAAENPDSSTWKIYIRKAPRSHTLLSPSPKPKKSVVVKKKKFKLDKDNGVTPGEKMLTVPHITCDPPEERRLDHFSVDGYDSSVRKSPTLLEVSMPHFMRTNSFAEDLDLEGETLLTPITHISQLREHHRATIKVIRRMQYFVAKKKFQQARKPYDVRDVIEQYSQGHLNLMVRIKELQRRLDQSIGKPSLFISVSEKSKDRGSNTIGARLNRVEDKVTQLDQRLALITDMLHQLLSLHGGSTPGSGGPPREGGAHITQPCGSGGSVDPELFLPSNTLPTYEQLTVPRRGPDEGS
KCNQ1 act = potentiators or activators of KCNQ1 channel, primary screen, cell-based, thallium flux, high-throughput; AID 2648, 2010; 310,000 compounds, 0.35% hits; CHO-K1 KCNQ1, thallium flux FluxOR fluorescence; active compounds read high; B-score at 10 µM;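 active = fluorescence ratio B-score, a plate-corrected score, at least three library SD, with initial intensity B-score within 5 SD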
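Test system: CHO-K1 cells stably expressing KCNQ1 / Medium: assay buffer / Also added: depolarizing K+/Tl+ stimulus, K2SO4 and Tl2SO4 each 12.5 mM in 5x stock / Incubation: 90 min dye loading and 20 min compound exposure, both at room temperature / Signal: thallium influx via FluxOR fluorescence, kinetic imaging / Evaluation: B score of baseline-normalized fluorescence ratio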
An asterisk follows results filed as active; i = inactive; x = not tested or not shown. Hits are enriched below; roughly 3.1% of the tested compounds scored in any of these assays.

SMILES	hERG rescue	KCNK9 inh	KCNK3 inh	KCNQ1 inh	KCNQ1 act
S=c1[nH]nc(C2COc3ccccc3O2)o1 (configuration not stated)	-0.7	i	i	i	i
COCCNC(=O)C(=O)N/N=C/c1ccc(C(=O)OC)cc1	14.0*	i	i	i	i
Cc1cc(C)n(-c2nc3ccccc3nc2Nc2ccc(CC(=O)O)cc2)n1	-8.9	i	i	i	i
Cc1ccc(OCC(=O)NCCNC(=O)c2cnccn2)cc1	-6.9	i	i	i	i
CN(C(=O)c1cccc(NC(=O)Cc2ccc(NC(=O)C3CCCN(C(=O)CCc4ccccc4)C3)cc2)c1)C1CCCCC1 (configuration not stated)	x	x	i	x	x
COc1ccc(/C=N/NC(=O)c2nc(-c3ccccc3)cc(-c3ccccc3)n2)cc1	-10.4	-7.13*	i	10*	i
CCOc1cccc(C(=O)Nc2ccc3[nH]ncc3c2)c1	4.9*	i	i	i	i
CC(=O)Nc1ccc(Br)c2ccccc12	-10.7	i	i	i	i
CCCN(CCC)C(=O)Cn1c(=O)c2sccc2n2c(=S)sc(-c3ccccc3)c12	-11.3	i	i	i	i
CC(=O)NCCOC(=O)Nc1sc(=S)n(C)c1C	-7.7	i	i	8*	i
CC(NC(=O)c1cccc(Cn2cc([N+](=O)[O-])cn2)c1)c1ccc(C(C)(C)C)cc1 (configuration not stated)	-3.7	-7.57*	i	i	i
COc1ccccc1NS(=O)(=O)c1ccc(C)c(C(=O)NCCCN2CCCC2=O)c1	-11.9	i	i	i	i
Cc1ccccc1-n1nnnc1SCC(=O)Nc1ccc(S(=O)(=O)N2CCCC2)cc1	-0.2	i	i	i	i
O=C(CCc1nc2ccccc2c(=O)[nH]1)OCCOc1ccc(Cl)cc1	-9.8	i	i	i	i
Cn1c(=O)c2nc3ccccc3nc2n(C)c1=O	-19.2	i	i	i	10*
COc1cccc(COc2ccc3c(C)c(Cc4ccccc4)c(=O)oc3c2)c1	-6.0	i	i	i	i
Cc1nc2ccccc2c2oc(C(=O)NCC3COc4ccccc4O3)cc12 (configuration not stated)	-17.2	i	-10.2*	i	i
O=C(O)Cc1csc(-c2cccc(F)c2)n1	-6.3	i	i	i	i
CN(C)c1cccc(C(=O)NNC(=S)NC2CC3CCC2C3)c1 (configuration not stated)	-7.7	i	i	i	i
CCOC(=O)c1nc(Nc2ccc(C(C)=O)cc2)c2ccccc2n1	-12.3	i	i	i	i
O=C(NCc1nc2ccccc2[nH]1)c1ccc(S(=O)(=O)N2CCCC2)cc1	8.1*	i	i	i	i
COc1ccc(C(F)(F)F)cc1N/C=C/c1nnnn1-c1ccc(C)cc1	-11.6	-6.72*	i	i	i
COc1ccccc1CC(NC(C)=O)C(=O)NC1CCN(C(=O)Nc2ccc(F)cc2)CC1 (configuration not stated)	-16.1	i	i	i	i
O=C(NC(=S)N1CCN(c2c(Cl)cccc2[N+](=O)[O-])CC1)c1cccs1	3.1	i	i	i	49*
COc1ccccc1C(=O)Nc1ccc2[nH]ncc2c1	0.0	i	i	i	9*
SMILES	hERG rescue	KCNK9 inh	KCNK3 inh	KCNQ1 inh	KCNQ1 act
C/C(=N\NC(=O)c1ccc(Cn2cc(Br)cn2)o1)c1ccc(NC(=O)c2ccoc2C)cc1	-7.3	i	i	10*	i
Cc1cc(OCc2cccc(S(=O)(=O)N3CCOCC3)c2)ccc1Cl	x	x	-9.62*	x	x
CC(=O)N(C)c1ccc(C=C2C=Cc3ccccc32)cc1	x	x	i	x	x
O=S(=O)(c1ccc(SCc2cccc(Cl)c2)nc1)N1CCCC1	x	x	-9.52*	x	x
CCC/C=C(\CCC)C(NC(=O)c1ccc(C(=O)OC)cc1)c1ccc(C(=O)OC)cc1 (configuration not stated)	-4.4	i	x	6*	i
C/C(Cl)=C\Cn1c(O)c(N=NC(N)=S)c2ccccc21	14.5*	i	i	i	i
Cc1nn(CC(=O)Nc2ccc3c(c2)OCCO3)c(C)c1[N+](=O)[O-]	x	x	i	x	x
c1ccc(CNc2nc(-c3cccs3)nc3ccccc23)nc1	-21.2	i	i	i	i
COc1ccc(C(=O)CC(=O)Nc2ccc([N+](=O)[O-])cc2)cc1	-8.0	i	i	i	i
COc1cc(OC)cc(-c2c(C#Cc3ccsc3)c3cc(-c4ccccc4OC)ccc3n2C)c1	x	x	i	x	x
Cc1cc(C)n(/N=C/c2cc(Cl)cc(Cl)c2O)c(=O)c1	-1.1	i	i	i	15*
COC(=O)c1[nH]c2cc(C)ccc2c1NC(=O)CN1CCN(C(=O)c2ccco2)CC1	-2.0	i	i	i	i
CC1(c2ccccc2)CC(C)(C)N2C(=O)/C(=C3\SC(=S)NC3=O)c3cccc1c32 (configuration not stated)	-6.4	i	i	i	81*
Fc1cccc(NC(=S)NCCN2CCOCC2)c1	-6.2	i	i	i	i
Cc1cc2nc(-c3cc(N4CCOCC4)ccc3[N+](=O)[O-])ccn2n1	-10.1	i	i	i	i
CC1(C)CC(=O)C2=C(C1)c1c(ccc3ccccc13)NC2c1ccc(C(=O)O)cc1 (configuration not stated)	-6.0	i	i	i	i
Cc1ccc(NC(=O)COC(=O)C2CCC2)cc1S(=O)(=O)N1CCCCC1	-12.2	i	i	i	i
CCOc1ccc(N(CC(=O)Nc2cccc(F)c2)S(=O)(=O)c2c(C)noc2C)cc1	-4.8	i	i	i	i
COc1ccc(C(=O)/C(C#N)=N/Nc2ccc([N+](=O)[O-])cc2)cc1	-10.1	i	i	6*	i
CCC/C=N/NC(=O)c1[nH]c2c([N+](=O)[O-])cccc2c1C	-6.1	i	i	i	16*
NC(=O)c1c(NC(=O)c2cnccn2)sc2c1CCCC2	-5.1	i	i	i	i
Cc1ccc(C)c(NC(=O)CCOc2ccccc2)c1	-8.7	i	i	i	i
COc1ccc(C(=O)CCc2ccccc2)cc1	-0.9	i	i	i	i
CCc1sc(C(=O)NNC(=O)c2cncc(Br)c2)cc1C	x	x	i	x	x
COC(=O)CSc1nc(N)c(C#N)c(-c2ccco2)c1C#N	-18.3	i	i	i	i
COc1ccc(OCC(O)CN2CCC(CN3C(=O)c4cccc5cccc(c45)C3=O)CC2)cc1 (configuration not stated)	-8.2	i	i	i	i
